Laboratory results as given in ChEMBL document CHEMBL3352515, “Design, synthesis, antiviral and cytostatic activity of ω-(1H-1,2,3-triazol-1-yl)(polyhydroxy)alkylphosphonates as acyclic nucleotide analogues” (Bioorg Med Chem, 2014).
Calls of active or inactive are those of the source. The calls are words filed in the database; no cut-off is given here.

What was measured:
CCRF-CEM = assay: Cytostatic activity against human CEM cells assessed as inhibition of proliferation after 72 hrs by Coulter cell counting method; assay type: functional, cell-based
In short: (§1)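 (5–7.5) × 10⁴ tumor cells per well were exposed to test compound at 37 °C in humidified CO₂. Incubation ran 48 h for L1210 and 72 h for CEM and HeLa. Cells were then counted in a Coulter counter. IC₅₀ is the concentration that inhibits cell proliferation by 50%.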

Human alphaherpesvirus 3 [1] = assay: Antiviral activity against Thymidine kinase-positive Varicella-zoster virus Oka infected in HEL assessed as reduction in virus plaque formation; assay type: functional, organism-based; settings: Human alphaherpesvirus 3, strain Oka vaccine
In short: (§2)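 Confluent HEL fibroblast cultures were inoculated with 20 PFU of VZV together with varying compound concentrations. Plaque formation was recorded once complete in untreated infected controls. EC50 is the concentration that reduced viral plaque formation by 50%.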

Human alphaherpesvirus 3 [2] = assay: Antiviral activity against Thymidine kinase-negative Varicella-zoster virus 07-1 infected in HEL assessed as reduction in virus plaque formation; assay type: functional, organism-based; settings: Human alphaherpesvirus 3, 07-1; in short: as §2
HeLa = assay: Cytostatic activity against human HeLa cells assessed as inhibition of proliferation after 72 hrs by Coulter cell counting method; assay type: functional, cell-based; in short: as §1
[3] = tested on: Vesicular stomatitis virus; assay: Antiviral activity against Vesicular stomatitis virus infected in HeLa cells assessed as inhibition of virus-induced cytopathogenicity; assay type: functional, organism-based
In short: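 HeLa cell monolayers (confluent) were infected with 100 CCID50 of VSV in the presence of serial compound concentrations. Viral cytopathicity was read when complete in untreated infected controls. EC50 is the concentration that reduced virus-induced cytopathogenicity by 50%.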

L1210 = assay: Cytostatic activity against mouse L1210 cells assessed as inhibition of proliferation after 48 hrs by Coulter cell counting method; assay type: functional, cell-based; settings: L1210, 48 h; in short: as §1
[4] = tested on: Respiratory syncytial virus; assay: Antiviral activity against Respiratory syncytial virus infected in HeLa cells assessed as inhibition of virus-induced cytopathogenicity; assay type: functional, organism-based
In short: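 Confluent host-cell monolayers in 96-well plates were inoculated with 100 CCID₅₀ of virus while exposed to a range of test compound concentrations. Cytopathic effect was scored once it was complete in untreated infected controls. EC₅₀ is the concentration that reduces virus-induced cytopathogenicity by 50%.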

With `O=c1cnn(Cc2cn(C[C@H](OCc3ccccc3)[C@@H](O)P(=O)(OCc3ccccc3)OCc3ccccc3)nn2)c(=O)[nH]1` the IC50 (CCRF-CEM) was 71 µM, the EC50 (Human alphaherpesvirus 3 [1]) was 63.7 µM and the EC50 (Human alphaherpesvirus 3 [2]) was 70 µM. For the same compound, the IC50 (HeLa) was 64 µM, the inhibition [3] was “inactive” and the IC50 (L1210) was 78 µM. For the same compound, the inhibition [4] was “inactive”.
